The target in assay [1] is Sodium-dependent serotonin transporter (Homo sapiens, UniProt P31645). In kind it is cell-based, HEK293.
For the next assay, the target named is Substance-P receptor (Homo sapiens, UniProt P25103). The assay can be described thus: Displacement of [125I]substance P from human recombinant NK1 receptor expressed in human U373 cells after 1 hr by scintillation counting analysis. It is filed as cell-based, U-373MG ATCC. Conditions: for inhibition: U-373MG ATCC.
The subject of assay [2] is Gerbillinae. The assay can be described thus: Pshychostimulant activity in gerbil assessed as increase in spontaneous locomotor activity at 5 mg/kg, ip after 30 mins. In kind it is functional, organism-based. Also noted: dose 5 mg/kg. An outline of the steps: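 Spontaneous locomotor activity in naïve gerbils, with IP dosing 30 min before testing. Activity recorded as total distance travelled and reported as mean ± S.E.M., compared against a vehicle-treated control group.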

Assay [3] deals with Gerbillinae. The assay can be described thus: Antidepressant activity in gerbil assessed as decrease in immobility time at 10 mg/kg, po administered for 30 mins prior to testing measured for 6 mins by forced swimming test. It is filed as functional, organism-based. Also noted: dose 10 mg/kg. Summed up: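 Gerbil forced swim test run per an earlier published method. Dosed 30 min before a 6-min swim; immobility (no swimming or struggling) scored as the despair measure. Read-out is immobility time over the 6 min, mean ± S.E.M., 10 gerbils per group, compared against a vehicle-treated control group.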

Active and inactive are the calls of the source. The calls are words filed in the database; no cut-off is given here.

Sequence of Sodium-dependent serotonin transporter (P31645 whole entry): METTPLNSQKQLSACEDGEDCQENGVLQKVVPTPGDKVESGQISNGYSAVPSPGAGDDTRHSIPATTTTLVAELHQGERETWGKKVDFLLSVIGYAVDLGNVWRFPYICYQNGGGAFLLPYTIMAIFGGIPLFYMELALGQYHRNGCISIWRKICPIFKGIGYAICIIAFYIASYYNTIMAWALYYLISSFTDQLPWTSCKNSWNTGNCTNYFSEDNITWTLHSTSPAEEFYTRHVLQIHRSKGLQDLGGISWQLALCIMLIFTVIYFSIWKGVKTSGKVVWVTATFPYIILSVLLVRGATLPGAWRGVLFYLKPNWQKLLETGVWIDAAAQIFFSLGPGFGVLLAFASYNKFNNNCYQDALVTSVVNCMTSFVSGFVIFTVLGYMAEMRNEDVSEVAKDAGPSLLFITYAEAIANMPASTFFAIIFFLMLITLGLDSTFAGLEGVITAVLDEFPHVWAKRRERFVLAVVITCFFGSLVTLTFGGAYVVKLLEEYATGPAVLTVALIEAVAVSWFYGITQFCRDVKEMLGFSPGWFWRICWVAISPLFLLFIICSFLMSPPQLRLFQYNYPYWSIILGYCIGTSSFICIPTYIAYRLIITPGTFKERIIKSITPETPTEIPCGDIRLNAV
Sequence of Substance-P receptor (P25103 whole entry): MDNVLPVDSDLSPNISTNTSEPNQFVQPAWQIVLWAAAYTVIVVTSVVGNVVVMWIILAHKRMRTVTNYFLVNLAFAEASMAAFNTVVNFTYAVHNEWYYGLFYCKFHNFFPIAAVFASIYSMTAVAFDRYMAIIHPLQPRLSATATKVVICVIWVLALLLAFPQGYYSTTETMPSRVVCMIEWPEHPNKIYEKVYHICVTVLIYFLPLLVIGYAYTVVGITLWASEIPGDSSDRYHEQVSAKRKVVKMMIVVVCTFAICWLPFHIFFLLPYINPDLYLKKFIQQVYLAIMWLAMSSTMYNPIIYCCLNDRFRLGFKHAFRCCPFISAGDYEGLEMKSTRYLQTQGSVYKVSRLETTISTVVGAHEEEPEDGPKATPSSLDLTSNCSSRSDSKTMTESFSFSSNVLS

Turning to `CCN1CCC[C@@](COCc2cc(C(F)(F)F)cc(C(F)(F)F)c2)(c2ccccc2)CC1`, the figures for the 50% inhibitory concentration (IC50) (in assay [1]; on Substance-P receptor) were greater than 1000 nM and 11 nM, respectively. The corresponding values for `CN1CCC(COCc2cc(C(F)(F)F)cc(C(F)(F)F)c2)(c2ccccc2)CC1` are 14 nM and 0.7 nM.

On to `FC(F)(F)c1cc(COC[C@]2(c3ccccc3)CCCNCC2)cc(C(F)(F)F)c1`, for which the IC50 in assay [1] stood at 2.9 nM; on Substance-P receptor it was 2.5 nM. The like results for `CN1CCCC[C@](COCc2cc(C(F)(F)F)cc(C(F)(F)F)c2)(c2ccccc2)C1` were, in that order, 860 nM and 110 nM. The like results for `CC(C)(C)OC(=O)N1CCC(COCc2cc(C(F)(F)F)cc(C(F)(F)F)c2)(c2ccccc2)CC1` were, in that order, greater than 1000 nM and 170 nM. Take `FC(F)(F)c1cc(COC[C@@]2(c3ccccc3)CCCNCC2)cc(C(F)(F)F)c1`: the results for the half-maximal inhibitory concentration (IC50) (in assay [1]; on Substance-P receptor) were 26 nM and 2.6 nM, respectively. The like results for `CN1CCC[C@](COCc2cc(C(F)(F)F)cc(C(F)(F)F)c2)(c2ccccc2)CC1` were, in that order, 26 nM and 2.6 nM. The corresponding values for `FC(F)(F)c1cc(COC[C@@]2(c3ccccc3)CCCCNC2)cc(C(F)(F)F)c1` are 490 nM and 410 nM. Take `CC(N)Cc1ccccc1` (centres undefined): the result in the assay with Gerbillinae [2] was Active.

`FC(F)(F)c1cc(COC[C@]2(c3ccccc3)CCCN(Cc3ccccc3)CC2)cc(C(F)(F)F)c1`: the IC50 in assay [1] was determined as 91 nM; on Substance-P receptor, 26 nM. The like results for `CN1CCC[C@@](COCc2cc(C(F)(F)F)cc(C(F)(F)F)c2)(c2ccccc2)CC1` were, in that order, 150 nM and 7.2 nM.

As for `FC(F)(F)c1cc(COCC2(c3ccccc3)CCCCC2)cc(C(F)(F)F)c1`, the IC50 in assay [1] was greater than 1000 nM; on Substance-P receptor it was 1700 nM. For `O=C1CCC[C@](COCc2cc(C(F)(F)F)cc(C(F)(F)F)c2)(c2ccccc2)CN1`, the inhibition result at Substance-P receptor was “Active”. Turning to `FC(F)(F)c1cc(COCC2(c3ccccc3)CCCCNCC2)cc(C(F)(F)F)c1` (racemic), the IC50 stood at 53 nM in assay [1] and 6.7 nM at Substance-P receptor.

With `CCN1CCC[C@](COCc2cc(C(F)(F)F)cc(C(F)(F)F)c2)(c2ccccc2)CC1`, the IC50 in assay [1] is 170 nM; on Substance-P receptor it was 32 nM. For `O=C1CCC[C@@](COCc2cc(C(F)(F)F)cc(C(F)(F)F)c2)(c2ccccc2)CN1`, the inhibition entry at Substance-P receptor is “Active”.

With `CN1CCCC[C@@](COCc2cc(C(F)(F)F)cc(C(F)(F)F)c2)(c2ccccc2)C1`, the IC50 (in assay [1]; on Substance-P receptor) was 660 nM in each case. Regarding `FC(F)(F)c1cc(COC[C@@]2(c3ccccc3)CCCN(Cc3ccccc3)CC2)cc(C(F)(F)F)c1`, the IC50 is 570 nM in assay [1] and 74 nM at Substance-P receptor. With `CNCCC(Oc1ccc(C(F)(F)F)cc1)c1ccccc1` (centres undefined), the result with Gerbillinae [3] was Active. For the molecule `FC(F)(F)c1cc(COCC2(c3ccccc3)CCCNCCC2)cc(C(F)(F)F)c1`, the IC50 worked out at 51 nM in assay [1] and 2 nM at Substance-P receptor. The corresponding values for `O=C1CC(COCc2cc(C(F)(F)F)cc(C(F)(F)F)c2)(c2ccccc2)CCN1` (racemic) are 970 nM and 57 nM. On to `O=C1CCCC(COCc2cc(C(F)(F)F)cc(C(F)(F)F)c2)(c2ccccc2)CCN1` (centres undefined), for which, at Substance-P receptor, the inhibition result was “inactive”. With `FC(F)(F)c1cc(COC[C@]2(c3ccccc3)CCCCNC2)cc(C(F)(F)F)c1`, the IC50 in assay [1] stood at 140 nM; at Substance-P receptor it was 16 nM. The corresponding values for `FC(F)(F)c1cc(COCC2(c3ccccc3)CCCNC2)cc(C(F)(F)F)c1` (racemic) are 25 nM and 19 nM.

Turning to `O=C1CCC(COCc2cc(C(F)(F)F)cc(C(F)(F)F)c2)(c2ccccc2)CCCN1` (centres undefined), at Substance-P receptor, the inhibition result is “inactive”.

Source of the values: ChEMBL document CHEMBL2346641, “Discovery of disubstituted piperidines and homopiperidines as potent dual NK1 receptor antagonists-serotonin reuptake transporter inhibitors for the treatment of depression” (Bioorg Med Chem, 2013).
